Source: ChEMBL document CHEMBL2202957, “Redox potentials, laccase oxidation, and antilarval activities of substituted phenols” (2012)
Activity calls are given as the source filed them. The calls are words filed in the database; no cut-off is given here.

What was measured:
Anopheles gambiae [1] = test: Antilarval activity against third-instar larvae of Anopheles gambiae assessed as mortality at 1000 ug/L after 72 hrs; format: functional
Outline: (§1)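 Third-instar larvae came from a laboratory An. gambiae colony originally from MR4. Groups of 12–15 larvae were held at 25°C in distilled water with larval food. Compound was added from an acetone or water stock to final 50 or 1000 μg/L, with a solvent-only control. Treatments and controls were run four times, and mortality was scored at 72 h.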

Anopheles gambiae [2] = test: Antilarval activity against third-instar larvae of Anopheles gambiae assessed as mortality at 50 ug/L after 72 hrs; format: functional; outline: as §1
Trametes versicolor [3] = test: Inhibition of Trametes versicolor laccase
Trametes versicolor [4] = system: Trametes versicolor;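 on Km: kinetic parameters for Trametes versicolor laccase, determined from a spectrophotometric readout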;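 on kcat/Km: measured with the laccase enzyme of Trametes versicolor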
Trametes versicolor [5] = system: Trametes versicolor; remark: listed apart in the source;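 on Km: kinetic parameters for Trametes versicolor laccase, determined from a spectrophotometric readout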;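 on kcat/Km: measured with the laccase enzyme of Trametes versicolor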
Anopheles gambiae [6] = test: Antilarval activity against third-instar larvae of Anopheles gambiae assessed as effect on cuticle development by microscopic analysis relative to control; format: functional
Culex pipiens molestus = test: Antilarval activity against third-instar larvae of Culex molestus assessed as mortality at 100 ug/L after 72 hrs; format: functional

## CC(C)(C)c1cc(C(C)(C)C(=O)[O-])cc(C(C)(C)C)c1O.[Na+]
Anopheles gambiae [1]
  Activity: 12.3%
Anopheles gambiae [2]
  Activity: 5.5%

## Cc1ccc(O)c(N)c1
Trametes versicolor [3]
  inhibition: inactive
Trametes versicolor [4]
  kcat/Km: 1.19e+06 M⁻¹ s⁻¹
Trametes versicolor [5]
  Km: 110 µM
  kcat: 131 s⁻¹

## Oc1ccc(O)cc1 [HYDROQUINONE]
Anopheles gambiae [1]
  Activity: 5.38%
Trametes versicolor [4]
  kcat/Km: 594 M⁻¹ s⁻¹
Anopheles gambiae [2]
  Activity: 1.25%
Trametes versicolor [5]
  Km: 20 µM
  kcat: 119 s⁻¹

## COc1c(O)cc(O)c(Br)c1Cl
Trametes versicolor [3]
  inhibition: inactive
Trametes versicolor [4]
  kcat/Km: 1.37e+06 M⁻¹ s⁻¹
Trametes versicolor [5]
  Km: 70 µM
  kcat: 96 s⁻¹

## COC1=CC(=O)C(N[C@@H](C)C(=O)OCc2ccccc2)=C(Cl)C1=O
Anopheles gambiae [1]
  Activity: 6.66%
Anopheles gambiae [2]
  Activity: 5%

## CC(C)(C)c1cc(C(C)(C)C=O)cc(C(C)(C)C)c1O
Anopheles gambiae [1]
  Activity: 65%
Anopheles gambiae [2]
  Activity: 0%

## COc1cc(O)c(O)c(Cl)c1Br
Trametes versicolor [3]
  inhibition: inactive
Trametes versicolor [4]
  kcat/Km: 2.24e+06 M⁻¹ s⁻¹
Trametes versicolor [5]
  Km: 40 µM
  kcat: 89.7 s⁻¹

## CC(C)=CCc1cc(C(C)(C)C)cc(C(C)(C)C)c1O
Anopheles gambiae [6]
  Activity: Active
Anopheles gambiae [1]
  Activity: 98.3%
Anopheles gambiae [2]
  Activity: 98.1%
Culex pipiens molestus
  Activity: 60%

## CC(C)(C)c1cc(C(C)(C)CNCc2ccccc2)cc(C(C)(C)C)c1O.O=C(O)C(F)(F)F
Anopheles gambiae [1]
  Activity: 7.7%
Anopheles gambiae [2]
  Activity: 3.71%

## Nc1ccccc1N
Trametes versicolor [4]
  kcat/Km: 40300 M⁻¹ s⁻¹
Trametes versicolor [5]
  Km: 430 µM
  kcat: 17.3 s⁻¹

## CC1(C)CCc2cc(C(C)(C)C)cc(C(C)(C)C)c2O1
Anopheles gambiae [1]
  Activity: 91.7%
Anopheles gambiae [2]
  Activity: 5.77%

## Oc1cc(O)c(Br)c(Cl)c1O
Trametes versicolor [3]
  inhibition: inactive
Anopheles gambiae [1]
  Activity: 11.4%
Trametes versicolor [4]
  kcat/Km: 2.89e+06 M⁻¹ s⁻¹
Anopheles gambiae [2]
  Activity: 0%
Trametes versicolor [5]
  Km: 50 µM
  kcat: 145 s⁻¹

## O=Cc1cc(O)c(O)c(Cl)c1
Trametes versicolor [3]
  inhibition: inactive
Trametes versicolor [4]
  kcat/Km: 792000 M⁻¹ s⁻¹
Trametes versicolor [5]
  Km: 40 µM
  kcat: 31.7 s⁻¹

## Nc1cc(C(=O)O)ccc1O
Trametes versicolor [3]
  inhibition: inactive
Trametes versicolor [4]
  kcat/Km: 698000 M⁻¹ s⁻¹
Trametes versicolor [5]
  Km: 70 µM
  kcat: 48.8 s⁻¹

## Nc1cc(CO)ccc1O
Trametes versicolor [3]
  inhibition: inactive
Trametes versicolor [4]
  kcat/Km: 788000 M⁻¹ s⁻¹
Trametes versicolor [5]
  Km: 80 µM
  kcat: 63 s⁻¹

## Oc1ccccc1O
Trametes versicolor [4]
  kcat/Km: 55800 M⁻¹ s⁻¹
Trametes versicolor [5]
  Km: 600 µM
  kcat: 33.5 s⁻¹

## COc1cc(O)c(Br)c(Cl)c1O
Trametes versicolor [3]
  inhibition: inactive
Trametes versicolor [4]
  kcat/Km: 262000 M⁻¹ s⁻¹
Trametes versicolor [5]
  Km: 70 µM
  kcat: 18.3 s⁻¹

## CC(C)(C)c1cc(C(C)(C)c2ccccc2)cc(C(C)(C)C)c1O
Anopheles gambiae [1]
  Activity: 100%
Anopheles gambiae [2]
  Activity: 93.3%

## COc1cc(C=O)cc(Cl)c1O
Trametes versicolor [3]
  inhibition: inactive
Trametes versicolor [4]
  kcat/Km: 47800 M⁻¹ s⁻¹
Trametes versicolor [5]
  Km: 2200 µM
  kcat: 105 s⁻¹

## Nc1ccccc1O
Trametes versicolor [4]
  kcat/Km: 197000 M⁻¹ s⁻¹
Trametes versicolor [5]
  Km: 190 µM
  kcat: 37.5 s⁻¹

## CC(C)(C)c1cc(C(C)(C)/C=N/O)cc(C(C)(C)C)c1O
Anopheles gambiae [1]
  Activity: 93.1%
Anopheles gambiae [2]
  Activity: 5.41%

## CC(C)(C)c1cc(C(C)(C)CO)cc(C(C)(C)C)c1O
Anopheles gambiae [1]
  Activity: 46.7%
Anopheles gambiae [2]
  Activity: 0%

## CC(C)(Br)C(=O)c1cc(C(C)(C)C)c(O)c(C(C)(C)C)c1
Anopheles gambiae [1]
  Activity: 60%
Anopheles gambiae [2]
  Activity: 0%

## Nc1ccc(C(=O)O)cc1O
Trametes versicolor [3]
  inhibition: inactive
Trametes versicolor [4]
  kcat/Km: 250000 M⁻¹ s⁻¹
Trametes versicolor [5]
  Km: 170 µM
  kcat: 42.5 s⁻¹
